Laboratory results as given in ChEMBL document CHEMBL4689842, “EUbOPEN Chemogenomics Library wave 1” (2021).

System: HEK-293T
Experiment: Multiplex assay against HEK293T;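 for Population Tubulin-Different-Phenotype (%): share of the cells with healthy nuclei that show this phenotype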
Type: toxicity, cell-based
Details: human
Procedure, shortened: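 Live cells carried four stains from seeding: Hoechst33342, BioTracker Green Microtubule Cytoskeleton Dye, MitoTracker Red and Annexin V Alexa Fluor 680. They were imaged on a CQ1 microscope at 37°C and 5% CO2 after compound addition. Using CellPathfinder machine-learning gating, cells were split into Hoechst high-intensity objects or normal cells, normal cells into healthy, pyknosed or fragmented nuclei, and pyknosed cells into mitotic or apoptotic; tubulin, mitochondrial-mass and membrane-permeability phenotypes are per cents of healthy-nucleus cells.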

[1] = 12 h, 1 µM, compound concentration 1 uM, replicate 1
[2] = 12 h, 1 µM, compound concentration 1 uM, replicate 2
[3] = 12 h, 10 µM, compound concentration 10 uM, replicate 1
[4] = 12 h, 10 µM, compound concentration 10 uM, replicate 2
[5] = 24 h, 1 µM, compound concentration 1 uM, replicate 1
[6] = 24 h, 1 µM, compound concentration 1 uM, replicate 2
[7] = 24 h, 10 µM, compound concentration 10 uM, replicate 1
[8] = 24 h, 10 µM, compound concentration 10 uM, replicate 2
[9] = 48 h, 1 µM, compound concentration 1 uM, replicate 1
[10] = 48 h, 1 µM, compound concentration 1 uM, replicate 2
[11] = 48 h, 10 µM, compound concentration 10 uM, replicate 1
[12] = 48 h, 10 µM, compound concentration 10 uM, replicate 2

## CCc1cc2c(cc1CC)CC(NC[C@H](O)c1ccc(O)c3[nH]c(=O)ccc13)C2 [INDACATEROL]
[1]
  Population Apoptotic (%): 48%
  Population Fragmented Nuclei (%): 10%
  Population Healthy Nuclei (%): 47%
  Population Hoechst High Intensity Objects (%): 16%
  Population Membrane Permeable-Phenotype (%): 4%
  Population Mitochondria Different-Phenotype (%): 74%
  Population Mitotic Cells (%): 51%
  Population Normal (%): 83%
  Population Pyknosed Nuclei (%): 42%
  Population Tubulin-Different-Phenotype (%): 53%
  Total Cell Count: 240
[2]
  Population Apoptotic (%): 6%
  Population Fragmented Nuclei (%): 8%
  Population Healthy Nuclei (%): 36%
  Population Hoechst High Intensity Objects (%): 3%
  Population Membrane Permeable-Phenotype (%): 10%
  Population Mitochondria Different-Phenotype (%): 50%
  Population Mitotic Cells (%): 93%
  Population Normal (%): 96%
  Population Pyknosed Nuclei (%): 55%
  Population Tubulin-Different-Phenotype (%): 51%
  Total Cell Count: 228
[3]
  Population Apoptotic (%): 93%
  Population Fragmented Nuclei (%): 19%
  Population Healthy Nuclei (%): 12%
  Population Hoechst High Intensity Objects (%): 30%
  Population Membrane Permeable-Phenotype (%): 0%
  Population Mitochondria Different-Phenotype (%): 61%
  Population Mitotic Cells (%): 6%
  Population Normal (%): 69%
  Population Pyknosed Nuclei (%): 67%
  Population Tubulin-Different-Phenotype (%): 61%
  Total Cell Count: 204
[4]
  Population Apoptotic (%): 82%
  Population Fragmented Nuclei (%): 8%
  Population Healthy Nuclei (%): 17%
  Population Hoechst High Intensity Objects (%): 12%
  Population Membrane Permeable-Phenotype (%): 3%
  Population Mitochondria Different-Phenotype (%): 90%
  Population Mitotic Cells (%): 17%
  Population Normal (%): 87%
  Population Pyknosed Nuclei (%): 74%
  Population Tubulin-Different-Phenotype (%): 87%
  Total Cell Count: 215
[5]
  Population Apoptotic (%): 48%
  Population Fragmented Nuclei (%): 10%
  Population Healthy Nuclei (%): 57%
  Population Hoechst High Intensity Objects (%): 16%
  Population Membrane Permeable-Phenotype (%): 4%
  Population Mitochondria Different-Phenotype (%): 70%
  Population Mitotic Cells (%): 52%
  Population Normal (%): 83%
  Population Pyknosed Nuclei (%): 32%
  Population Tubulin-Different-Phenotype (%): 43%
  Total Cell Count: 279
[6]
  Population Apoptotic (%): 22%
  Population Fragmented Nuclei (%): 7%
  Population Healthy Nuclei (%): 55%
  Population Hoechst High Intensity Objects (%): 2%
  Population Membrane Permeable-Phenotype (%): 3%
  Population Mitochondria Different-Phenotype (%): 42%
  Population Mitotic Cells (%): 77%
  Population Normal (%): 97%
  Population Pyknosed Nuclei (%): 37%
  Population Tubulin-Different-Phenotype (%): 55%
  Total Cell Count: 282
[7]
  Population Apoptotic (%): 98%
  Population Fragmented Nuclei (%): 22%
  Population Healthy Nuclei (%): 11%
  Population Hoechst High Intensity Objects (%): 33%
  Population Membrane Permeable-Phenotype (%): 6%
  Population Mitochondria Different-Phenotype (%): 50%
  Population Mitotic Cells (%): 1%
  Population Normal (%): 66%
  Population Pyknosed Nuclei (%): 65%
  Population Tubulin-Different-Phenotype (%): 50%
  Total Cell Count: 213
[8]
  Population Apoptotic (%): 95%
  Population Fragmented Nuclei (%): 5%
  Population Healthy Nuclei (%): 20%
  Population Hoechst High Intensity Objects (%): 15%
  Population Membrane Permeable-Phenotype (%): 2%
  Population Mitochondria Different-Phenotype (%): 97%
  Population Mitotic Cells (%): 4%
  Population Normal (%): 84%
  Population Pyknosed Nuclei (%): 74%
  Population Tubulin-Different-Phenotype (%): 89%
  Total Cell Count: 219
[9]
  Population Apoptotic (%): 43%
  Population Fragmented Nuclei (%): 12%
  Population Healthy Nuclei (%): 72%
  Population Hoechst High Intensity Objects (%): 9%
  Population Membrane Permeable-Phenotype (%): 0%
  Population Mitochondria Different-Phenotype (%): 45%
  Population Mitotic Cells (%): 56%
  Population Normal (%): 90%
  Population Pyknosed Nuclei (%): 14%
  Population Tubulin-Different-Phenotype (%): 33%
  Total Cell Count: 393
[10]
  Population Apoptotic (%): 22%
  Population Fragmented Nuclei (%): 7%
  Population Healthy Nuclei (%): 73%
  Population Hoechst High Intensity Objects (%): 7%
  Population Membrane Permeable-Phenotype (%): 5%
  Population Mitochondria Different-Phenotype (%): 17%
  Population Mitotic Cells (%): 77%
  Population Normal (%): 92%
  Population Pyknosed Nuclei (%): 18%
  Population Tubulin-Different-Phenotype (%): 49%
  Total Cell Count: 448
[11]
  Population Apoptotic (%): 91%
  Population Fragmented Nuclei (%): 29%
  Population Healthy Nuclei (%): 2%
  Population Hoechst High Intensity Objects (%): 35%
  Population Membrane Permeable-Phenotype (%): 25%
  Population Mitochondria Different-Phenotype (%): 25%
  Population Mitotic Cells (%): 8%
  Population Normal (%): 64%
  Population Pyknosed Nuclei (%): 67%
  Population Tubulin-Different-Phenotype (%): 0%
  Total Cell Count: 209
[12]
  Population Apoptotic (%): 98%
  Population Fragmented Nuclei (%): 9%
  Population Healthy Nuclei (%): 17%
  Population Hoechst High Intensity Objects (%): 17%
  Population Membrane Permeable-Phenotype (%): 6%
  Population Mitochondria Different-Phenotype (%): 96%
  Population Mitotic Cells (%): 1%
  Population Normal (%): 82%
  Population Pyknosed Nuclei (%): 73%
  Population Tubulin-Different-Phenotype (%): 96%
  Total Cell Count: 214
